Experimental data taken from PubChem BioAssay AID651787 (The Scripps Research Institute Molecular Screening Center, 2012).
Out of some 2,400 compounds screened, about 1,200 (50%) were called active. The set was probably picked from earlier hits. A selection follows. A number with no mark means an inactive call.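 Rule for the calls: active = activation above the run cutoff, the mean activation over all tested wells plus 3 SD (cut at about 12% in these data); inactive = the rest.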

Experiment: nonselective calcium mobilization agonists, CHO-Ga16 cells, counter-screen for hTAAR1 agonist project, cell-based, fluorescence, CHO-Ga16 parental line (AID 651787)
Details: Fluo-8 calcium fluorescence, at 3 µM, hits give high values, normalized to maximal ATP response, DMSO zero
How it was run: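 Test system: CHO-Gα16 parental cells without hTAAR1. Amount: 750 cells in each well. Incubation: 17-24 h seeding, dye 75 min 37 °C, 30 min RT. Measured by: Fluo-8 calcium-dye fluorescence. Evaluation: % activation from peak-to-basal fluorescence ratio, DMSO to ATP scale. Control set: DMSO (0%) and EC100 ATP (100%).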

| SMILES | activation |
| --- | --- |
| NCC(O)c1ccc(O)cc1 (centres undefined) | 1.74% |
| CCC(=NCCc1ccccc1)c1c(O)n(C2CCCCC2)c(=O)[nH]c1=O | 4.36% |
| Cc1cccc(N2C(=O)NC(=O)/C(=C\c3cnn(-c4ccccc4)c3)C2=O)c1 | 25.1% (active) |
| COc1ccc(Br)cc1CNCCc1cccc(Cl)c1 | 17.7% (active) |
| O=C1NC(=O)N(Cc2ccco2)C(=O)/C1=C\c1ccc(-c2ccc(F)cc2)o1 | 21.1% (active) |
| c1ccc(CCNC2CCCCCC2)cc1 | 0.13% |
| Clc1ccc2nc3c(c(-c4ccccc4)c2c1)CNCC3 | 3.65% |
| CC(Cc1ccccc1)NC=O (centres undefined) | 6.88% |
| CCCCC(=O)N/N=C/c1c(O)n(CC)c(=S)n(CC)c1=O | 90.1% (active) |
